Measurements published in ChEMBL document CHEMBL5058577, “EUbOPEN Chemogenomics Library 2 (Multiplex)” (2022).

Tested on: U2OS
Test: Multiplex assay against U2OS
Format: toxicity, cell-based
Details: human
Summary of the method: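 Live cells were stained at seeding with Hoechst33342, BioTracker Green Microtubule Cytoskeleton Dye, MitoTracker Red and Annexin V Alexa Fluor 680. Following compound addition, they were imaged on a CQ1 microscope at 37°C and 5% CO2 and gated by CellPathfinder machine learning into Hoechst high-intensity objects or normal cells, with normal cells split into healthy, pyknosed or fragmented nuclei and pyknosed cells into mitotic or apoptotic. Tubulin, mitochondrial-mass and membrane-permeability phenotypes are per cents of healthy-nucleus cells.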

[1] = 12 h, 1 µM, compound concentration 1 uM, replicate 1
[2] = 12 h, 1 µM, compound concentration 1 uM, replicate 2
[3] = 12 h, 10 µM, compound concentration 10 uM, replicate 1
[4] = 12 h, 10 µM, compound concentration 10 uM, replicate 2
[5] = 24 h, 1 µM, compound concentration 1 uM, replicate 1
[6] = 24 h, 1 µM, compound concentration 1 uM, replicate 2
[7] = 24 h, 10 µM, compound concentration 10 uM, replicate 1
[8] = 24 h, 10 µM, compound concentration 10 uM, replicate 2
[9] = 48 h, 1 µM, compound concentration 1 uM, replicate 1
[10] = 48 h, 1 µM, compound concentration 1 uM, replicate 2
[11] = 48 h, 10 µM, compound concentration 10 uM, replicate 1
[12] = 48 h, 10 µM, compound concentration 10 uM, replicate 2

## N#Cc1c(N)nc(SCc2csc(-c3ccc(Cl)cc3)n2)c(C#N)c1-c1ccc(OCCO)cc1 [CAPADENOSON]
[1]
  Population Apoptotic (%): 78%
  Population Fragmented Nuclei (%): 25%
  Population Healthy Nuclei (%): 65%
  Population Hoechst High Intensity Objects (%): 5%
  Population Membrane Permeable-Phenotype (%): 14%
  Population Mitochondria Different-Phenotype (%): 4%
  Population Mitotic Cells (%): 21%
  Population Normal (%): 94%
  Population Pyknosed Nuclei (%): 8%
  Population Tubulin-Different-Phenotype (%): 10%
  Total Cell Count: 236
[2]
  Population Apoptotic (%): 80%
  Population Fragmented Nuclei (%): 18%
  Population Healthy Nuclei (%): 75%
  Population Hoechst High Intensity Objects (%): 1%
  Population Membrane Permeable-Phenotype (%): 5%
  Population Mitochondria Different-Phenotype (%): 2%
  Population Mitotic Cells (%): 20%
  Population Normal (%): 98%
  Population Pyknosed Nuclei (%): 6%
  Population Tubulin-Different-Phenotype (%): 1%
  Total Cell Count: 150
[3]
  Population Apoptotic (%): 64%
  Population Fragmented Nuclei (%): 35%
  Population Healthy Nuclei (%): 40%
  Population Hoechst High Intensity Objects (%): 5%
  Population Membrane Permeable-Phenotype (%): 70%
  Population Mitochondria Different-Phenotype (%): 37%
  Population Mitotic Cells (%): 35%
  Population Normal (%): 94%
  Population Pyknosed Nuclei (%): 24%
  Population Tubulin-Different-Phenotype (%): 65%
  Total Cell Count: 255
[4]
  Population Apoptotic (%): 68%
  Population Fragmented Nuclei (%): 24%
  Population Healthy Nuclei (%): 56%
  Population Hoechst High Intensity Objects (%): 0%
  Population Membrane Permeable-Phenotype (%): 49%
  Population Mitochondria Different-Phenotype (%): 61%
  Population Mitotic Cells (%): 31%
  Population Normal (%): 99%
  Population Pyknosed Nuclei (%): 18%
  Population Tubulin-Different-Phenotype (%): 70%
  Total Cell Count: 102
[5]
  Population Apoptotic (%): 87%
  Population Fragmented Nuclei (%): 23%
  Population Healthy Nuclei (%): 64%
  Population Hoechst High Intensity Objects (%): 3%
  Population Membrane Permeable-Phenotype (%): 9%
  Population Mitochondria Different-Phenotype (%): 4%
  Population Mitotic Cells (%): 12%
  Population Normal (%): 96%
  Population Pyknosed Nuclei (%): 12%
  Population Tubulin-Different-Phenotype (%): 6%
  Total Cell Count: 263
[6]
  Population Apoptotic (%): 61%
  Population Fragmented Nuclei (%): 16%
  Population Healthy Nuclei (%): 71%
  Population Hoechst High Intensity Objects (%): 0%
  Population Membrane Permeable-Phenotype (%): 5%
  Population Mitochondria Different-Phenotype (%): 2%
  Population Mitotic Cells (%): 38%
  Population Normal (%): 99%
  Population Tubulin-Different-Phenotype (%): 2%
  Total Cell Count: 176
[7]
  Population Apoptotic (%): 71%
  Population Fragmented Nuclei (%): 36%
  Population Healthy Nuclei (%): 37%
  Population Hoechst High Intensity Objects (%): 5%
  Population Membrane Permeable-Phenotype (%): 47%
  Population Mitochondria Different-Phenotype (%): 38%
  Population Mitotic Cells (%): 28%
  Population Normal (%): 94%
  Population Pyknosed Nuclei (%): 26%
  Population Tubulin-Different-Phenotype (%): 47%
  Total Cell Count: 253
[8]
  Population Apoptotic (%): 69%
  Population Fragmented Nuclei (%): 25%
  Population Healthy Nuclei (%): 49%
  Population Hoechst High Intensity Objects (%): 2%
  Population Membrane Permeable-Phenotype (%): 34%
  Population Mitochondria Different-Phenotype (%): 58%
  Population Mitotic Cells (%): 30%
  Population Normal (%): 97%
  Population Pyknosed Nuclei (%): 24%
  Population Tubulin-Different-Phenotype (%): 60%
  Total Cell Count: 95
[9]
  Population Apoptotic (%): 80%
  Population Fragmented Nuclei (%): 23%
  Population Healthy Nuclei (%): 67%
  Population Hoechst High Intensity Objects (%): 3%
  Population Membrane Permeable-Phenotype (%): 9%
  Population Mitochondria Different-Phenotype (%): 6%
  Population Mitotic Cells (%): 20%
  Population Normal (%): 96%
  Population Pyknosed Nuclei (%): 8%
  Population Tubulin-Different-Phenotype (%): 6%
  Total Cell Count: 355
[10]
  Population Apoptotic (%): 84%
  Population Fragmented Nuclei (%): 12%
  Population Healthy Nuclei (%): 79%
  Population Hoechst High Intensity Objects (%): 0%
  Population Membrane Permeable-Phenotype (%): 6%
  Population Mitochondria Different-Phenotype (%): 3%
  Population Mitotic Cells (%): 15%
  Population Normal (%): 99%
  Population Tubulin-Different-Phenotype (%): 5%
  Total Cell Count: 220
[11]
  Population Apoptotic (%): 86%
  Population Fragmented Nuclei (%): 44%
  Population Healthy Nuclei (%): 30%
  Population Hoechst High Intensity Objects (%): 5%
  Population Membrane Permeable-Phenotype (%): 46%
  Population Mitochondria Different-Phenotype (%): 31%
  Population Mitotic Cells (%): 13%
  Population Normal (%): 94%
  Population Pyknosed Nuclei (%): 25%
  Population Tubulin-Different-Phenotype (%): 37%
  Total Cell Count: 285
[12]
  Population Apoptotic (%): 66%
  Population Fragmented Nuclei (%): 30%
  Population Healthy Nuclei (%): 49%
  Population Hoechst High Intensity Objects (%): 4%
  Population Membrane Permeable-Phenotype (%): 45%
  Population Mitochondria Different-Phenotype (%): 45%
  Population Mitotic Cells (%): 33%
  Population Normal (%): 95%
  Population Pyknosed Nuclei (%): 20%
  Population Tubulin-Different-Phenotype (%): 50%
  Total Cell Count: 109
